# Screens as filed in PubChem.
# Rows were chosen to be rich in hits. Some 2.1% of all compounds tested hit in one or more screens of this group.
# DENV2 CPE rescue: inhibitors of DENV2 cytopathic effect | CPE inhibition, % at 9.99 µM | actives 1.7% (n = 350,000) | DENV2-infected cells, cytopathic effect rescue, plate reader; in the data active = CPE inhibition above about 20%, passing the limit was not always enough; inconclusive = no clear call, values can overlap the other calls; tested in BHK-21 cells;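 also: 0% = median of neutral control wells and 100% = median of positive control wells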
# XiGFP reactiv: reactivates the inactive X chromosome in mouse fibroblasts. XiGFP mouse fibroblasts, % GFP-positive cells imaging, 3 d; cells co-treated with 5-aza-dC sensitizer; scaled so ellipticine positive control = 100%. activation, % at 7.58 µM. actives 0.055% (n = 360,000). AID 743238;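 active = mean normalized replicate activation at least 10% and every replicate at or above 10%; inconclusive = only one of the two criteria met; inactive = mean below 10% and not all replicates reach 10%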;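 also: 0% = median of on-plate neutral control wells and 100% = ellipticine 6 µM median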
#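 Material: XiGFP fibroblasts, SV40-immortalized. Buffer or medium: DMEM plus 5-aza-dC sensitizer. Compound: single concentration per compound, delivered by pin transfer. Times: 3 days compound exposure. Controls: ellipticine 6 µM.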
# C2C12 statin: suppression of simvastatin myotoxicity. AID 602340. actives 0.78% (n = 330,000). rescue of ATP level, % at 7.49 µM. C2C12 myotubes + simvastatin, ATP luminescence, 48 h; scaled: DMSO 0, geranylgeraniol control 100;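 active = mean ATP rescue above about 67%, or every replicate alone reaching that limit, limit read from the data, passing the limit was not always enough; inconclusive = no clear call, values can overlap the other calls; inactive = mean under the limit and some replicate under it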;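 also: myotubes were challenged with 10 µM simvastatin during compound exposure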
# Cneo AK release: causes C. neoformans cell lysis. lysis activity, % at 15 µM. actives 0.2% (n = 360,000). adenylate kinase release luminescence, 4 h; normalised: neutral wells 0, clomiphene wells 100;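 active = mean lysis activity across replicates of at least 80%, whatever share of replicates individually reach that level; inactive = mean lysis activity below 80%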
#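 Assay system: C. neoformans cells. Amount: yeast cell density of 5 × 10^6 cells/mL. Technique: AK luminescence. Buffer or medium: YPD. Times: static 4 h at 37 °C with compound, 1 h detection. Dosing: single-point compound dose. Read-out: lysis from increased AK signal.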
# Numbers without * were called inactive; ? = inconclusive; . = no result given; ! = not active in a repeat.
SMILES,DENV2 CPE rescue,XiGFP reactiv,C2C12 statin,Cneo AK release
C[C@@H]1CCCCO[C@@H](CN(C)C(=O)Nc2ccccc2)[C@H](C)CN([C@H](C)CO)C(=O)c2cc(NC(=O)C3CCCCC3)ccc2O1,-1.9,.,.,-3.8
CC(C)NC(=O)Nc1ccc2c(c1)C(=O)N([C@H](C)CO)C[C@H](C)[C@@H](CN(C)C(=O)Nc1ccccc1)OCCCC[C@H](C)O2,-0.9,0.1,.,0.1
COc1ccc2c3c(n(C)c2c1)[C@H](CO)N(S(=O)(=O)c1cn(C)cn1)CC31CCN(C)CC1,31.7*,0.1,.,.
CCOC(=O)c1cccc(NC(=O)C2CCCO2)c1 (stereo unspecified),.,.,101.7*,-0.2
C[C@@H]1CN([C@@H](C)CO)C(=O)c2cc(NC(=O)Nc3cccc4ccccc34)ccc2O[C@@H](C)CCCCO[C@@H]1CN(C)C(=O)NC1CCCCC1,9.2,0.1,51.3,-1.6
CN(C)CCN(C(=O)c1ccc2ccccc2c1)c1nc2c(F)cccc2s1,1.2,0.2,120.2*,-0.3
CO[C@@H]1CN(C)C(=O)c2cc(NS(=O)(=O)c3ccccc3)ccc2OC[C@@H](C)N(C)C[C@H]1C,-3.2,0.4,9.7,2.9
CC(C)NC(=O)N(C)C[C@@H]1Oc2c(NC(=O)CCCCCC(=O)Nc3ccccc3N)cccc2C(=O)N([C@H](C)CO)C[C@H]1C,9.4,-0.1,.,.
CCNC(=O)N(C)C[C@H]1N[C@@](CC)(C(=O)OC)[C@H]2C(=O)N(Cc3ccccc3)C(=O)[C@@H]12,28.6*,0.5,2.5,0.7
COc1ccc(N(C(=O)c2snc(C(N)=O)c2N)C(C(=O)NC2CCCCC2)c2ccc(C)o2)cc1 (stereo unspecified),9.2,-0.1,74.7*,1.1
CC(C)C[C@@H]1NC(=O)[C@H]2C[C@@H](C(=O)NCCCCCN)[C@@H](c3cccc(OCCO)c3)N2C1=O,31.8*,.,.,-3.3
O=C(NCC1CC1)[C@@H]1[C@@H](CO)[C@@H]2Cn3c(cccc3=O)[C@H]1N2CCc1ccccc1,0.5,0.2,-20.0,0.7
C[C@@H]1CCCCO[C@H](CN(C)S(=O)(=O)c2cccs2)[C@@H](C)CN([C@@H](C)CO)C(=O)c2cc(NC(=O)CCC(F)(F)F)ccc2O1,?,0.0,.,94.0*
COc1cc(C2=NOC(C(=O)NCc3ccco3)C2)cc(OC)c1OC (stereo unspecified),.,.,.,-5.2
Cc1cc(C(=O)Nc2cccc3c2O[C@H](CN(C)S(=O)(=O)c2cn(C)cn2)[C@H](C)CN([C@@H](C)CO)C3=O)n(C)n1,-2.9,-1.0,13.2,-0.3
Cc1ccc2nc(NC(=O)CSCC(=O)Nc3cc(C)on3)sc2c1,?,0.1,-11.2,0.3
C[C@H]1CN([C@@H](C)CO)C(=O)c2ccccc2-c2ccccc2CO[C@H]1CN(C)Cc1ccc(C(F)(F)F)cc1,50.2*,-0.3,.,.
C[C@@H]1CN([C@H](C)CO)C(=O)c2cc(NC(=O)Nc3cccc4ccccc34)ccc2O[C@@H](C)CCCCO[C@@H]1CN(C)Cc1ccc(C(F)(F)F)cc1,72.3*,0.2,.,0.8
COCC(=O)N1[C@H](CO)[C@@H](c2ccc(-c3cccc(OC)c3)cc2)C12CN(C(C)=O)C2,28.0*,0.2,.,.
O=C(NCCc1ccncc1)[C@@H]1[C@@H](CO)[C@@H]2Cn3c(ccc(-c4cccc(F)c4)c3=O)[C@H]1N2,84.7*,-0.1,2.0,1.0
CCOC(=O)N(C)C[C@@H]1OCc2cnnn2CCCC(=O)N([C@@H](C)CO)C[C@@H]1C,70.1*!,-0.1,-6.5,0.2
C[C@@H]1CN([C@@H](C)CO)C(=O)Cc2cc(NC(=O)Cc3cn(C)c4ccccc34)ccc2O[C@@H]1CN(C)Cc1ccc(Cl)c(Cl)c1,10.5,-0.1,52.4,47.7
C[C@H]1CCCCO[C@@H](CN(C)C(=O)Nc2cccc3ccccc23)[C@@H](C)CN([C@@H](C)CO)C(=O)c2cc(NC(=O)Cc3ccccc3)ccc2O1,83.4*,-0.3,-55.7,2.1
Cn1ccc2c(-c3cccc(C=O)c3)cc3c(c21)C1CCC3O1 (stereo unspecified),50.3*,.,9.2,-2.8
CCOC(=O)C1=C(C)N(CCCC(=O)O)C(=O)NC1c1ccc(OC)cc1 (stereo unspecified),3.2,0.2,9.3,-3.7
SMILES,DENV2 CPE rescue,XiGFP reactiv,C2C12 statin,Cneo AK release
CCn1cc(C(=O)NCCc2ccc(Cl)cc2)c(=O)c2cc(S(=O)(=O)N(C)C)ccc21,0.8,0.0,-4.4,-5.8
C[C@@H]1CN([C@@H](C)CO)C(=O)Cc2cc(NS(=O)(=O)c3cccs3)ccc2O[C@@H]1CN(C)S(C)(=O)=O,2.9,0.0,-2.6,-4.3
COc1cccc(NC(=O)N[C@H]2CC[C@H](CC(=O)NCc3ccccn3)O[C@H]2CO)c1,11.4,0.3,-7.6,-0.7
Cc1ccc(S(=O)(=O)Nc2ccc3c(c2)C(=O)N([C@H](C)CO)C[C@H](C)[C@@H](CN(C)S(=O)(=O)c2ccccc2)O3)cc1,38.7*,-1.0,-47.2,-1.9
CCCCn1c(N)c(N(CCC(C)C)C(=O)c2cc(-c3ccco3)nc3ccccc23)c(=O)[nH]c1=O,5.2,0.2,6.6,2.0
Cc1ccc(-c2ccccc2[C@@H]2C[C@H]3CN(C)C(=O)[C@]34CCCN24)o1,-3.9,0.0,103.2*,0.6
COc1ccc(S(=O)(=O)N(C)C[C@@H]2OCCCC[C@H](C)Oc3ccc(NC(=O)CCC(F)(F)F)cc3C(=O)N([C@@H](C)CO)C[C@@H]2C)cc1,-1.8,-0.2,.,-2.2
CN(C)N1C(N)=C(C#N)C(c2ccccc2)C2=C1CC(C)(C)CC2=O (stereo unspecified),45.7*,0.0,.,.
COc1cccc(CN2CCC3(CC2)CN(S(C)(=O)=O)[C@@H](CO)c2[nH]c4cc(OC)ccc4c23)c1,?,0.2,.,.
